Test results published in ChEMBL document CHEMBL1156412, “Absolute stereostructures of three new sesquiterpenes from the fruit of Alpinia oxyphylla with inhibitory effects on nitric oxide production and degranulation in RBL-2H3 cells” (J Nat Prod, 2002).

How the values were obtained:
[1] = test system: Macrophage; assay: Inhibition of LPS-induced NO production in ddY mouse macrophages assessed as nitrite accumulation at 3 uM after 20 hrs by Griess reagent method relative to control
[2] = test system: RBL-2H3; assay: Inhibition of rat RBL2H3 cell degranulation assessed as inhibition of beta-hexosamidase release at 30 uM after 10 mins by microplate reader assay relative to control; assay type: functional; settings: RBL-2H3, 10 min
Outline: (§1)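 RBL-2H3 cells, 2 × 10^5/well, sensitized overnight with 0.45 µg/mL anti-DNP IgE. Cells washed, then held in Siraganian buffer (pH 7.2, glucose, CaCl2, 0.1% BSA). Sample (0.1% DMSO final) added for 10 min, then DNP-BSA (10 µg/mL final) for 10 min at 37 °C. Supernatant β-hexosaminidase assayed on 1 mM p-nitrophenyl-N-acetyl-β-D-glucosaminide, pH 4.5, 1 h, 405 nm. Inhibition corrected for blank and spontaneous release; N=4.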

[3] = test system: Macrophage; assay: Inhibition of LPS-induced NO production in ddY mouse macrophages assessed as […] accumulation at 10 uM after 20 hrs by Griess reagent method relative to control; assay type: functional
Outline: (§2)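 Adherent peritoneal macrophages from male ddY mice, 5 × 10^5 cells/well, in RPMI 1640 with 5% FCS. Cultured 20 h with 10 µg/mL LPS and compound (3-100 µM, 0.5% DMSO final). Nitrite in the medium measured with Griess reagent. Inhibition % = (A−B)/(A−C)×100 against LPS-only and unstimulated wells. N=4; IC50 determined graphically.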

[4] = test system: Macrophage; assay: Inhibition of LPS-induced NO production in ddY mouse macrophages assessed as […] accumulation at 100 uM after 20 hrs by Griess reagent method relative to control; assay type: functional
Outline: as §2

[5] = test system: RBL-2H3; assay: Inhibition of rat RBL2H3 cell degranulation assessed as inhibition of beta-hexosamidase release at 10 uM after 10 mins by microplate reader assay relative to control; assay type: functional; settings: RBL-2H3, 10 min
Outline: as §1

[6] = test system: RBL-2H3; assay: Inhibition of rat RBL2H3 cell degranulation assessed as inhibition of beta-hexosamidase release at 100 uM after 10 mins by microplate reader assay relative to control; assay type: functional; settings: RBL-2H3, 10 min
Outline: as §1

[7] = test system: Macrophage; assay: Inhibition of LPS-induced NO production in ddY mouse macrophages assessed as […] accumulation at 30 uM after 20 hrs by Griess reagent method relative to control; assay type: functional
Outline: as §2

[8] = test system: Macrophage; assay: Inhibition of LPS-induced NO production in ddY mouse macrophages assessed as […] accumulation after 20 hrs by Griess reagent method; assay type: functional, cell-based
Outline: as §2

[9] = Cytotoxicity against ddY mouse macrophages after 20 hrs by MTT assay; assay type: cell-based; settings: macrophage
Outline: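 Peritoneal exudate macrophages from male ddY mice (adherent after 1 h preculture, >95% macrophages) in RPMI 1640 with 5% FCS. Exposed to 10 µg/mL LPS plus test compound, 0.5% DMSO final, for 20 h. MTT then added for 4 h. Formazan dissolved in 2-propanol/0.04 M HCl and read at 570 nm (reference 655 nm).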

[10] = test system: RBL-2H3; assay: Inhibition of rat RBL2H3 cell degranulation assessed as inhibition of beta-hexosamidase release after 10 mins by microplate reader assay; assay type: functional, cell-based; settings: RBL-2H3, 10 min
Outline: as §1

SMILES | IC50 [8] | IC50 [10] | inhibition at 3 µM [1] | inhibition at 30 µM [2] | inhibition at 10 µM [3] | inhibition at 100 µM [4] | inhibition at 10 µM [5] | inhibition at 100 µM [6] | inhibition at 30 µM [7] | Activity [9]
C=C1CC[C@H]2C(C)(C)CCC[C@]2(C)[C@H]1C/C=C(/C=O)CC=O | 22 µM | – | -4.7% | 13.1% | 9.3% | 95.6% | -0.9% | 42% | 68.1% | Toxic
COc1cc(/C=C/C(=O)CC(=O)/C=C/c2ccc(O)c(OC)c2)ccc1O [CURCUMIN] | – | 3 µM | – | 14.2% | – | – | – | 62.6% | – | –
C=C(C)[C@@H]1CC[C@@]2(C)CC[C@@H](O)C(=C)C2C1 (some centres not stated) [ISOCYPEROL] | 21 µM | – | 10.3% | -11.9% | 23.9% | 96.8% | -5.3% | -28.9% | 64.4% | –
C=C(C)[C@@H]1CCC2=CC(=O)C[C@@H](C)[C@]2(C)C1 [NOOTKATONE] | 34 µM | – | -6.2% | 8.2% | 10.7% | 86.9% | 2% | 25.8% | 44.8% | –
C=C(C)[C@@H]1CC[C@@]2(C)CCC[C@@](C)(O)[C@@H]2C1 | 39 µM | – | 2.5% | 4.4% | 19.2% | 73.3% | 2.9% | 11.9% | 42.2% | –
C=C(C)[C@@H]1CC[C@@]2(O)[C@@H](O)CC[C@@H](C)[C@]2(C)C1 [OXYPHYLLOL C] | – | – | – | 2.4% | – | – | -1.1% | 8.2% | – | –
O=c1cc(-c2ccc(O)c(O)c2)oc2cc(O)cc(O)c12 [LUTEOLIN] | – | 82 µM | – | – | – | – | – | – | – | –
C=C(C)[C@@H]1CC=C2[C@@H](O)CC[C@@H](C)[C@]2(C)C1 | 48 µM | – | 5.8% | -9.2% | 1.8% | 65.3% | -5% | -8% | 31% | –

Now from value to compound, other results behind:

IC50 [8] | IC50 [10] | SMILES | inhibition at 3 µM [1] | inhibition at 30 µM [2] | inhibition at 10 µM [3] | inhibition at 100 µM [4] | inhibition at 10 µM [5] | inhibition at 100 µM [6] | inhibition at 30 µM [7] | Activity [9]
> 100 µM | – | C[C@@]12CCC(=O)C=C1[C@](C)(O)[C@H](O)CC2 [OXYPHYLLENONE B] | -8.1% | -1.3% | 0.4% | 41.2% | -0.8% | -1.8% | 19.2% | –
42 µM | – | C=C(C)[C@H]1C=C2[C@](C)(CCC[C@@]2(C)O)CC1 [OXYPHYLLOL A] | 12.5% | -15.1% | 19.3% | 74.2% | -8.3% | -24% | 40.4% | –
> 30 µM | – | COc1cc(O)c2c(=O)c(O)c(-c3ccccc3)oc2c1 [IZALPININ] | 6.3% | 8.7% | 14.6% | 41.5% | 1.6% | 27.5% | 13.4% | Toxic
23 µM | 49 µM | COc1cc(O)c2c(=O)cc(-c3ccccc3)oc2c1 [TECHTOCHRYSIN] | -0.1% | 40.8% | 19.2% | 87.6% | 11.9% | 75.1% | 60.6% | Toxic
35 µM | – | C[C@@]12CCC(=O)C=C1[C@@](C)(O)[C@H](O)CC2 [OXYPHYLLENONE A] | 1.6% | -4.5% | -2.9% | 85.7% | -3.3% | -4.7% | 43% | –
28 µM | – | CC(C)[C@@H]1CCC(=O)C2=C1[C@H](O)[C@](C)(O)CC2 [OXYPHYLLENODIOL A] | 11.8% | 0.4% | 16.9% | 102% | 1.1% | 1.7% | 52.5% | –
> 100 µM | – | CC(C)[C@H]1CCC(=O)C2=C1[C@H](O)[C@](C)(O)CC2 [OXYPHYLLENODIOL B] | -4.2% | -3.3% | -0.4% | 40.1% | -4.3% | -3.1% | 19.6% | –
28 µM | – | CNC(=N)NCCC[C@H](N)C(=O)O [TILARGININE] | 2% | – | 17.7% | 79.2% | – | – | 52.3% | –
